# Reference: ChEMBL document CHEMBL1143660, “Structure-activity relationship studies of a series of novel delta-lactam-based histone deacetylase inhibitors” (J Med Chem, 2007)
# Activity calls are given as the source filed them. The rule behind the calls is not given here.
# Target: Histone deacetylase
# Assay: Inhibition of HDAC in HeLa cells by fluorescent activity assay
# Assay type: cell-based, Homo sapiens
# Details: not given
row,Compound,IC50 [µM]
1,O=C(CCC1=CCCN(CCCc2ccccc2)C1=O)NO,0.27
2,O=C(CCCC1=CCCN(CCCCc2ccccc2)C1=O)NO,> 10
3,O=C(CC1=CCCN(CCCCc2ccccc2)C1=O)NO,> 10
4,O=C(CCCC1=CCCN(CCc2ccccc2)C1=O)NO,> 10
5,O=C(CC1=CCCN(CCc2ccccc2)C1=O)NO,> 10
6,O=C(CC1=CCCN(Cc2ccccc2)C1=O)NO,> 10
7,CN1CCC=C(CCC(=O)NO)C1=O,> 10
8,O=C(CC1=CCCN(CCCc2ccccc2)C1=O)NO,> 10
9,O=C(CCCC1=CCCN(CCCc2ccccc2)C1=O)NO,3.21
10,O=C(CCC1=CCCN(CCCCc2ccccc2)C1=O)NO,0.13

# Same assay, conditions: read-out: IC50
row,Compound,IC50 [µM]
1,C=CCN1CCC=C(CCC(=O)NO)C1=O,4.27
2,O=C(CCC1=CCCN(CCc2ccccc2)C1=O)NO,0.35
3,O=C(CCC1=CCCN(Cc2ccccc2)C1=O)NO,0.67
4,COc1ccc(CN2CCC=C(CCC(=O)NO)C2=O)c(OC)c1,0.5

# Test system: RAW264.7
# Assay: Inhibition of LPS-stimulated TNFalpha production in RAW264.7 cells after 24 hrs by ELISA
# Assay type: functional, cell-based
# Details: Mus musculus, RAW264.7, 24 h
row,Compound,IC50 [µM]
1,O=C(CCC1=CCCN(CCCc2ccccc2)C1=O)NO,1.1
2,O=C(CCCC1=CCCN(CCCCc2ccccc2)C1=O)NO,> 10
3,O=C(CC1=CCCN(CCCCc2ccccc2)C1=O)NO,> 10
4,O=C(CCCC1=CCCN(CCc2ccccc2)C1=O)NO,> 10
5,C=CCN1CCC=C(CCC(=O)NO)C1=O,11
6,O=C(CC1=CCCN(CCc2ccccc2)C1=O)NO,> 10
7,O=C(CC1=CCCN(Cc2ccccc2)C1=O)NO,> 10
8,O=C(CCC1=CCCN(CCc2ccccc2)C1=O)NO,1.9
9,CN1CCC=C(CCC(=O)NO)C1=O,> 10
10,O=C(CCC1=CCCN(Cc2ccccc2)C1=O)NO,3.31
11,O=C(CC1=CCCN(CCCc2ccccc2)C1=O)NO,> 10
12,COc1ccc(CN2CCC=C(CCC(=O)NO)C2=O)c(OC)c1,5.06
13,O=C(CCCC1=CCCN(CCCc2ccccc2)C1=O)NO,> 10
14,O=C(CCC1=CCCN(CCCCc2ccccc2)C1=O)NO,1.3

# Test system: RAW264.7
# Assay: Inhibition of LPS-stimulated NO production in RAW264.7 cells after 24 hrs […]
# Assay type: functional, cell-based
# Details: Mus musculus, RAW264.7, 24 h
# Outline: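 RAW264.7 murine macrophages stimulated with LPS and treated with inhibitor at 0.1 to 10 µM; suppression of NO production measured and IC50 calculated; values are means of at least three experiments.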
row,Compound,IC50 [µM]
1,O=C(CCC1=CCCN(CCCc2ccccc2)C1=O)NO,2.71
2,O=C(CCCC1=CCCN(CCCCc2ccccc2)C1=O)NO,6.74
3,O=C(CC1=CCCN(CCCCc2ccccc2)C1=O)NO,> 10
4,O=C(CCCC1=CCCN(CCc2ccccc2)C1=O)NO,> 10
5,C=CCN1CCC=C(CCC(=O)NO)C1=O,> 10
6,O=C(CC1=CCCN(CCc2ccccc2)C1=O)NO,> 10
7,O=C(CC1=CCCN(Cc2ccccc2)C1=O)NO,> 10
8,O=C(CCC1=CCCN(CCc2ccccc2)C1=O)NO,4.27
9,CN1CCC=C(CCC(=O)NO)C1=O,> 10
10,O=C(CCC1=CCCN(Cc2ccccc2)C1=O)NO,3.09
11,O=C(CC1=CCCN(CCCc2ccccc2)C1=O)NO,> 10
12,COc1ccc(CN2CCC=C(CCC(=O)NO)C2=O)c(OC)c1,5.2
13,O=C(CCCC1=CCCN(CCCc2ccccc2)C1=O)NO,6.57
14,O=C(CCC1=CCCN(CCCCc2ccccc2)C1=O)NO,1.8

# Test system: HCT-15
# Assay: Growth inhibition of HCT15 cells by SRB assay
# Assay type: functional, Homo sapiens
# Details: not given
row,Compound,GI50 [µM]
1,O=C(CCCCCCC(=O)Nc1ccccc1)NO [VORINOSTAT],0.82

# Same assay, conditions: Homo sapiens
row,Compound,Activity
1,O=C(CCC1=CCCN(Cc2ccccc2)C1=O)NO,inactive

# Same assay, conditions: Homo sapiens, HCT-15
row,Compound,GI50 [µM]
1,O=C(CCC1=CCCN(CCCc2ccccc2)C1=O)NO,4.99
2,O=C(CCC1=CCCN(CCc2ccccc2)C1=O)NO,8.16
3,COc1ccc(CN2CCC=C(CCC(=O)NO)C2=O)c(OC)c1,7.98
4,O=C(CCC1=CCCN(CCCCc2ccccc2)C1=O)NO,5.37

# Test system: LOX IMVI
# Assay: Growth inhibition of LOX-IMVI cells by SRB assay
# Assay type: functional
# Details: Homo sapiens
row,Compound,GI50 [µM]
1,O=C(CCC1=CCCN(CCCc2ccccc2)C1=O)NO,3.34
2,O=C(CCC1=CCCN(CCc2ccccc2)C1=O)NO,5.84
3,COc1ccc(CN2CCC=C(CCC(=O)NO)C2=O)c(OC)c1,6.63

# Test system: PC-3
# Assay: Growth inhibition of PC3 cells by SRB assay
# Assay type: functional
# Details: Homo sapiens
row,Compound,GI50 [µM]
1,O=C(CCC1=CCCN(CCCc2ccccc2)C1=O)NO,5.04
2,O=C(CCC1=CCCN(CCc2ccccc2)C1=O)NO,8.58
3,COc1ccc(CN2CCC=C(CCC(=O)NO)C2=O)c(OC)c1,4.55
4,O=C(CCC1=CCCN(CCCCc2ccccc2)C1=O)NO,1.32

# Test system: ACHN
# Assay: Growth inhibition of ACHN cells by SRB assay
# Assay type: functional
# Details: Homo sapiens
row,Compound,GI50 [µM]
1,O=C(CCC1=CCCN(CCCc2ccccc2)C1=O)NO,1.17
2,O=C(CCC1=CCCN(CCc2ccccc2)C1=O)NO,7.76
3,COc1ccc(CN2CCC=C(CCC(=O)NO)C2=O)c(OC)c1,9.58
4,O=C(CCC1=CCCN(CCCCc2ccccc2)C1=O)NO,2.5

# Test system: MDA-MB-231
# Assay: Growth inhibition of human MDA-MB-231 cells by SRB assay
# Assay type: functional
# Details: not given
row,Compound,GI50 [nM]
1,O=C(CCCCCCC(=O)Nc1ccccc1)NO [VORINOSTAT],660

# Same assay, conditions: Homo sapiens, MDA-MB-231
row,Compound,GI50 [nM]
1,O=C(CCC1=CCCN(CCCc2ccccc2)C1=O)NO,500
2,O=C(CCC1=CCCN(CCc2ccccc2)C1=O)NO,1620
3,O=C(CCC1=CCCN(Cc2ccccc2)C1=O)NO,4260
4,COc1ccc(CN2CCC=C(CCC(=O)NO)C2=O)c(OC)c1,2670
5,O=C(CCC1=CCCN(CCCCc2ccccc2)C1=O)NO,1500

# Test system: NCI-H23
# Assay: Growth inhibition of NCI-H23 cells by SRB assay
# Assay type: functional
# Details: Homo sapiens
row,Compound,GI50 [µM]
1,O=C(CCC1=CCCN(CCCc2ccccc2)C1=O)NO,3.79
2,O=C(CCC1=CCCN(CCCCc2ccccc2)C1=O)NO,5.14

# Test system: MDA-MB-231
# Assay: Inhibition of tumor growth in MDA-MB-231 cells xenografted BALA/c nude mouse at 30 mg/kg, ip
# Assay type: functional, Homo sapiens
# Details: MDA-MB-231, ip, route intraperitoneal
row,Compound,inhibition in vivo at 30 mg/kg [%]
1,O=C(CCC1=CCCN(CCCCc2ccccc2)C1=O)NO,51
